As usually defined, the EC50 is the concentration at which the effect is half-maximal. For orientation: inhibition means the drop in the measured response relative to a control, in per cent. Usually IC50 stands for the concentration that inhibits the measured activity by half.

19 compounds from ChEMBL document CHEMBL2157924, “Cyclobutane derivatives as novel nonpeptidic small molecule agonists of glucagon-like peptide-1 receptor” (J Med Chem, 2012) can be followed below.

The target in assay [1] is T1, Glucagon-like peptide 1 receptor (Rattus norvegicus) (UniProt P32301).
T1 sequence (whole entry): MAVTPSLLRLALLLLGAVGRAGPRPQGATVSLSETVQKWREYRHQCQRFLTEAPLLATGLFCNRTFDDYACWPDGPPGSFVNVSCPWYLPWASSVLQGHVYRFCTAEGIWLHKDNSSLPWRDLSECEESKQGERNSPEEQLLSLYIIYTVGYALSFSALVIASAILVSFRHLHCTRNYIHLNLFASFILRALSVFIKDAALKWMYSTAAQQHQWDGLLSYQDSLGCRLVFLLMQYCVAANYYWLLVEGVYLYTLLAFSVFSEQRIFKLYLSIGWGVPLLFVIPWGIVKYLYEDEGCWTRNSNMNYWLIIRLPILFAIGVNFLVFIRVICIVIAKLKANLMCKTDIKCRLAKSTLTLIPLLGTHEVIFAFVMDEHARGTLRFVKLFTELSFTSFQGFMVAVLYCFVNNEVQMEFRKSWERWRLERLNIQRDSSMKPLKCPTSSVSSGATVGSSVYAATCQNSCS
Kind of assay: Agonist activity at rat GLP1R expressed in HEK293 cells assessed as stimulation of cAMP levels incubated for 6 hrs by multiple response element/cAMP response element (MRE/CRE)-driven reporter gene assay relative to 10 nM GLP1. It counts as functional, cell-based. The procedure, abridged: (§1)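 Stable HEK293 line co-expressing rat GLP-1R (pCMV-Tag2B) and a luciferase reporter with 3× MRE plus 1× CRE, seeded at 40000 cells/well and cultured overnight. Compounds in DMSO or GLP-1(7−37) were added for 6 h, then cells were lysed and luciferase read (Steady-Glo). The 10 nM GLP-1 maximum was taken as 100%. Mean ± SEM of two independent experiments; some values come from a single run.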
(cAMP levels reflect the balance of adenylyl cyclase and phosphodiesterase activity.)

Assay [2] deals with T2, Glucagon-like peptide 1 receptor (Rattus norvegicus, UniProt P32301).
T2 sequence (P32301 whole entry): T1 sequence (whole entry)
Kind of assay: Agonist activity at rat GLP1R expressed in HEK293 cells assessed as stimulation of cAMP levels incubated for 6 hrs by multiple response element/cAMP response element (MRE/CRE)-driven reporter gene assay. It counts as functional, cell-based. The method, boiled down:
as §1

Assay [3] has as its target T1, Glucagon-like peptide 1 receptor (Rattus norvegicus). Briefly: Inhibition of [125I]GLP1 (7-36) amide binding to rat GLP1R expressed in HEK293 cells relative to untreated control. It counts as cell-based. Set-up: concentration or dose not given beside the values. The settings on record: concentration not given here. The procedure, abridged: (§2)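 Membranes (17 μg protein) from HEK293 cells stably expressing rat GLP-1R were preincubated 5 h at 4 °C with FlashBlue beads (150 μg). Then 40 pM [125I]GLP-1(7−36) amide or [125I]Exendin(9−39) was added with aprotinin 2 μg/mL, leupeptin 100 μM and test compound at varied concentrations. Incubated overnight at 4 °C, then bound radioactivity counted. Mean ± SEM of two independent experiments.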

The target is the same in assay [4]. Briefly: Inhibition of [125I]Exendin (9-39) binding to rat GLP1R expressed in HEK293 cells. Format: cell-based. Set-up: concentration or dose not given beside the values. The settings on record: concentration not given here. The procedure, abridged: as §2
In assay [5] the target is T2, Glucagon-like peptide 1 receptor. Briefly: Inhibition of [125I]GLP1 (7-36) amide binding to rat GLP1R expressed in HEK293 cells. Format: cell-based. The procedure, abridged: as §2

Some results are limits rather than exact numbers.

Take `CC(=O)Nc1ccc([C@H]2[C@](NC(=O)c3ccc(NC(=O)OC(C)(C)C)cc3)(C(=O)O)[C@@H](c3ccc(NC(C)=O)cc3)[C@]2(NC(=O)c2ccc(NC(=O)OC(C)(C)C)cc2)C(=O)O)cc1`: in assay [1], the Efficacy was under 15%. The concentration for a half-maximal effect (EC50) in assay [2] is over 20 µM. The inhibition in assay [3] was 12.1%; in assay [4], 2.8%.
For `COc1cc([C@H]2[C@](NC(=O)c3ccc(NC(=O)OC(C)(C)C)cc3)(C(=O)O)[C@@H](c3ccc(OC(=O)c4cccs4)c(OC)c3)[C@]2(NC(=O)c2ccc(NC(=O)OC(C)(C)C)cc2)C(=O)O)ccc1OC(=O)c1cccs1` (stereo in doubt), the Efficacy in assay [1] is 121%. Moreover, the results for the inhibition in assay [3] and in assay [4] were 89.8% and 70.5%, respectively.
With `COc1cc([C@H]2[C@](NC(=O)c3ccc(NC(=O)OC(C)(C)C)cc3)(C(=O)O)[C@@H](c3ccc(NC(C)=O)c(OC)c3)[C@]2(NC(=O)c2ccc(NC(=O)OC(C)(C)C)cc2)C(=O)O)ccc1NC(C)=O`, the Efficacy in assay [1] was under 15%. Further, the EC50 in assay [2] is over 20 µM. Besides, the inhibition was determined as 32.5% in assay [3] and 9.4% in assay [4].
As to `COc1cc([C@H]2[C@](NC(=O)c3ccc(NC(=O)C45CC6CC(CC(C6)C4)C5)cc3)(C(=O)O)[C@@H](c3ccc(OC(=O)c4cccs4)c(OC)c3)[C@]2(NC(=O)c2ccc(NC(=O)C34CC5CC(CC(C5)C3)C4)cc2)C(=O)O)ccc1OC(=O)c1cccs1`, the Efficacy in assay [1] came to 6%. Also, the IC50 in assay [5] is 8 µM. The inhibition in assay [3] was found to be 50.7%; in assay [4], 46.8%.
Turning to `COc1cc([C@H]2[C@](NC(=O)c3ccc(NC(=O)CO)cc3)(C(=O)O)[C@@H](c3ccc(OC(=O)c4cccs4)c(OC)c3)[C@]2(NC(=O)c2ccc(NC(=O)CO)cc2)C(=O)O)ccc1OC(=O)c1cccs1`, the Efficacy in assay [1] stood at 38%. This compound also registered a half-inhibitory concentration (IC50) in assay [5] of 8.1 µM. Besides, the inhibition in assay [3] stood at 59.3%; in assay [4], 52.7%.
For the compound `COc1cc([C@H]2[C@](NC(=O)c3ccc(NC(=O)C(C)NC(=O)OC(C)(C)C)cc3)(C(=O)O)[C@@H](c3ccc(OC(=O)c4cccs4)c(OC)c3)[C@]2(NC(=O)c2ccc(NC(=O)C(C)NC(=O)OC(C)(C)C)cc2)C(=O)O)ccc1OC(=O)c1cccs1` (some centres undefined), in assay [1], the Efficacy is 49%. The same compound came in with an IC50 in assay [5] of 0.9 µM. Further, the inhibition is 77.3% in assay [3] and 69.7% in assay [4].
`COc1cc([C@H]2[C@](NC(=O)c3ccc(NC(=O)Nc4cccc(F)c4)cc3)(C(=O)O)[C@@H](c3ccc(OC(=O)c4cccs4)c(OC)c3)[C@]2(NC(=O)c2ccc(NC(=O)Nc3cccc(F)c3)cc2)C(=O)O)ccc1OC(=O)c1cccs1`: the Efficacy in assay [1] is 7.7%. Further, the concentration giving a half-maximal response (EC50) in assay [2] was 2.71 µM. Also, the inhibition in assay [3] turned out to be 3.2%; in assay [4] it was 4.7%.
For the compound `CC(C)(C)OC(=O)Nc1ccc(C(=O)N[C@]2(C(=O)O)[C@H](c3ccc(OCc4ccccc4)cc3)[C@@](NC(=O)c3ccc(NC(=O)OC(C)(C)C)cc3)(C(=O)O)[C@@H]2c2ccc(OCc3ccccc3)cc2)cc1`, the Efficacy in assay [1] was 24.8%. Besides, the inhibition in assay [3] worked out at 21.2%; in assay [4], 9.6%.
For the compound `CCCC(=O)Nc1ccc(C(=O)N[C@]2(C(=O)O)[C@H](c3ccc(OC(=O)c4cccs4)c(OC)c3)[C@@](NC(=O)c3ccc(NC(=O)CCC)cc3)(C(=O)O)[C@@H]2c2ccc(OC(=O)c3cccs3)c(OC)c2)cc1`, the Efficacy in assay [1] was determined as 50%. In addition, the IC50 in assay [5] was 3.4 µM. The inhibition in assay [3] stood at 52.4%; in assay [4] it was 48.2%.
`COc1cc([C@H]2[C@](NC(=O)c3ccc(NC(=O)C4CCCCC4)cc3)(C(=O)O)[C@@H](c3ccc(OC(=O)c4cccs4)c(OC)c3)[C@]2(NC(=O)c2ccc(NC(=O)C3CCCCC3)cc2)C(=O)O)ccc1OC(=O)c1cccs1`: the Efficacy in assay [1] stood at 25%. The compound further displayed a half-maximal inhibitory concentration (IC50) in assay [5] of 1 µM. The inhibition stood at 58.9% in assay [3] and 54.8% in assay [4].
For the compound `COc1cc([C@H]2[C@](NC(=O)c3ccc(NC(=O)C(C)N)cc3)(C(=O)O)[C@@H](c3ccc(OC(=O)c4cccs4)c(OC)c3)[C@]2(NC(=O)c2ccc(NC(=O)C(C)N)cc2)C(=O)O)ccc1OC(=O)c1cccs1` (some centres undefined), the Efficacy in assay [1] turned out to be 48%. In addition, the IC50 in assay [5] turned out to be 16.2 µM. Also, the inhibition amounted to 35.2% in assay [3] and 27.9% in assay [4].
Consider `COc1cc([C@H]2[C@](NC(=O)c3ccc(NC(=O)OC(C)(C)C)cc3)(C(=O)O)[C@H](c3ccc(OC(=O)c4cccs4)c(OC)c3)[C@]2(NC(=O)c2ccc(NC(=O)OC(C)(C)C)cc2)C(=O)O)ccc1OC(=O)c1cccs1`, for which the Efficacy in assay [1] is 68.2%. This compound also registered an IC50 in assay [5] of 1.3 µM. In assay [3], the inhibition stood at 73.4%.
As for `COc1cc([C@H]2[C@](NC(=O)c3ccc(NC(=O)OC(C)(C)C)cc3)(C(=O)O)[C@@H](c3ccc(OC(=O)Cc4ccccc4)c(OC)c3)[C@]2(NC(=O)c2ccc(NC(=O)OC(C)(C)C)cc2)C(=O)O)ccc1OC(=O)Cc1ccccc1`, the Efficacy in assay [1] stood at 26%. Also, the values for the inhibition in assay [3] and in assay [4] were 17.5% and 4.8%, respectively.
Turning to `CC(C)(C)OC(=O)Nc1ccc(C(=O)N[C@]2(C(=O)O)[C@H](c3ccc(OC(=O)c4cccs4)cc3)[C@@](NC(=O)c3ccc(NC(=O)OC(C)(C)C)cc3)(C(=O)O)[C@@H]2c2ccc(OC(=O)c3cccs3)cc2)cc1`, the Efficacy in assay [1] was 63.7%. In addition, the inhibition is 63.7% in assay [3] and under 15% in assay [4].
Take `COc1cc([C@H]2[C@](NC(=O)c3ccc(NC(=O)COCc4ccccc4)cc3)(C(=O)O)[C@@H](c3ccc(OC(=O)c4cccs4)c(OC)c3)[C@]2(NC(=O)c2ccc(NC(=O)COCc3ccccc3)cc2)C(=O)O)ccc1OC(=O)c1cccs1`: the Efficacy in assay [1] is 12%. This compound gave a half-maximal inhibitory concentration (IC50) in assay [5] of 1.9 µM. The figures for the inhibition in assay [3] and in assay [4] were 57.5% and 45.9%, respectively.
In the same order, the values of `COc1cc([C@H]2[C@](NC(=O)c3ccc(NC(=O)OC(C)(C)C)cc3)(C(=O)O)[C@H](c3ccc(OC(=O)c4cccs4)c(OC)c3)[C@@]2(NC(=O)c2ccc(NC(=O)OC(C)(C)C)cc2)C(=O)O)ccc1OC(=O)c1cccs1` are 16.5%, 4.3 µM, 42% and 56.3%.
Turning to `COc1cc([C@H]2[C@](NC(=O)c3ccc(NC(=O)Cc4ccccc4)cc3)(C(=O)O)[C@@H](c3ccc(OC(=O)c4cccs4)c(OC)c3)[C@]2(NC(=O)c2ccc(NC(=O)Cc3ccccc3)cc2)C(=O)O)ccc1OC(=O)c1cccs1`, the Efficacy in assay [1] worked out at 32%. This compound also yielded an IC50 in assay [5] of 3.2 µM. Further, the inhibition in assay [3] came out at 45.7%; in assay [4], 33.4%.
Regarding `COc1cc([C@H]2[C@](NC(=O)c3ccc(NC(=O)C(C)C)cc3)(C(=O)O)[C@@H](c3ccc(OC(C)=O)c(OC)c3)[C@]2(NC(=O)c2ccc(NC(=O)C(C)C)cc2)C(=O)O)ccc1OC(C)=O`, the Efficacy in assay [1] came to 30%. The inhibition in assay [3] is 34.1%; in assay [4] it was 35.2%.
In the case of `CC(C)(C)OC(=O)Nc1ccc(C(=O)N[C@]2(C(=O)O)[C@H](c3ccc(OC(=O)c4ccccc4)cc3)[C@@](NC(=O)c3ccc(NC(=O)OC(C)(C)C)cc3)(C(=O)O)[C@@H]2c2ccc(OC(=O)c3ccccc3)cc2)cc1`, the Efficacy in assay [1] was 21.6%. The inhibition in assay [3] was determined as 13.5%; in assay [4], 6.3%.
